Experimental data from ChEMBL document CHEMBL3352594 (J Med Chem, 2014).
The source made the active and inactive calls. No cut-off for these calls is given here.

Experiments:
[1] = Cytotoxicity against C57BL/6 mouse macrophages after 24 hrs by MTT assay; assay type: cell-based; conditions: C57BL/6, Macrophage
In short: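 Thioglycollate-elicited peritoneal macrophages from male C57BL/6 mice, 1 × 10^5 cells/well, adhered 2 h, then exposed to compounds 24 h. Washed, MTT (5 mg/mL in PBS) added 4 h at 37 °C, formazan dissolved in DMSO, absorbance 570 nm.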

Macrophage [2] = test: Inhibition of LPS-induced NO production in C57BL/6 mouse macrophages preincubated with compound for 1 hr before LPS challenge measured after 24 hrs by Griess method; assay type: functional, cell-based; conditions: C57BL/6, Macrophage
In short: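 Peritoneal macrophages harvested from male C57BL/6J mice 3 days after ip thioglycollate; 1 × 10^5 cells/well in RPMI-1640 + 5% newborn calf serum, nonadherent cells removed after 2 h. Compounds added 1 h before LPS 1 μg/mL; 24 h later supernatant nitrite read by Griess reagent at 570 nm against a nitrite standard curve. IC50 from ≥2 experiments in triplicate; selectivity index = cytotoxicity IC50 / NO-inhibition IC50.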

Macrophage [3] = test: Selectivity index, ratio of IC50 for C57BL/6 mouse macrophages to IC50 for LPS-induced NO production in C57BL/6 mouse macrophages
Mus musculus [4] = test: Antiinflammatory activity in specific pathogen-free COPD-like lung inflammation BALB/c mouse model assessed as inhibition of IL-1beta level at 2 umol/kg/day, po for 35 days measured 24 hrs post last dose relative to vehicle-treated control; assay type: functional, organism-based
In short: (§1)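 Male SPF BALB/c mice (18−20 g) exposed to cigarette smoke 5 min twice daily on days 2−13 and 15−35, with 20 μg LPS in 30 μL saline on days 1 and 14. Dosed orally 1 h before first exposure, daily for 35 days. Lungs lavaged 3× with 0.8 mL ice-cold saline about 24 h after last dose. Supernatant cytokines measured by ELISA. n = 8−11, mean ± SEM, Student's t test.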

Mus musculus [5] = test: Antiinflammatory activity in specific pathogen-free COPD-like lung inflammation BALB/c mouse model assessed as inhibition of TNFalpha level at 2 umol/kg/day, po for 35 days measured 24 hrs post last dose relative to vehicle-treated control; assay type: functional, organism-based; in short: as §1
Mus musculus [6] = test: Antiinflammatory activity in specific pathogen-free COPD-like lung inflammation BALB/c mouse model assessed as inhibition of eosinophils at 2 umol/kg/day, po for 35 days measured 24 hrs post last dose relative to vehicle-treated control; assay type: functional, organism-based
In short: (§2)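 Male SPF BALB/c mice (18−20 g) given cigarette smoke 5 min twice daily (days 2−13, 15−35) plus LPS 20 μg in 30 μL saline on days 1 and 14. Oral dosing 1 h before first exposure, daily for 35 days. BAL (3 × 0.8 mL ice-cold saline) collected about 24 h after final dose. Centrifuged pellet resuspended in 200 μL PBS and counted by hemocytometer for differential cells.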

Mus musculus [7] = test: Antiinflammatory activity in specific pathogen-free COPD-like lung inflammation BALB/c mouse model assessed as inhibition of IL-6 level at 2 umol/kg/day, po for 35 days measured 24 hrs post last dose relative to vehicle-treated control; assay type: functional, organism-based; in short: as §1
Mus musculus [8] = test: Antiinflammatory activity in Kunming mouse assessed as inhibition of croton oil-induced ear edema at 10 umol/kg, po administered before challenge relative to vehicle-treated control; assay type: functional
In short: (§3)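 Male Kunming mice; croton oil applied topically to left ear at 0.4 mg/ear. Test agent or equal-volume vehicle given 1 h before (po 5, 10, 20 μmol/kg; sc 77, 154, 308 μmol/kg). Euthanized under pentobarbital 4 h after croton oil; 8 mm ear punches weighed, left minus right weight = edema; inhibition vs vehicle group. n = 10 (po) or 8–9 (sc); mean ± SEM.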

Mus musculus [9] = test: Antiinflammatory activity in Kunming mouse assessed as inhibition of croton oil-induced ear edema at 5 umol/kg, po administered before challenge relative to vehicle-treated control; assay type: functional; in short: as §3
[10] = Toxicity in Kunming mouse administered orally as single dose measured over 14 days; assay type: organism-based; conditions: in vivo, po
In short: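 SPF Kunming mice, half male and half female, fasted 16 h with water allowed, then weighed and randomized at 10/group. Single gavage dose (0.1 mL/10 g) at various doses, with solvent-only controls. Survival monitored for 14 days.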

Mus musculus [11] = test: Antiinflammatory activity in specific pathogen-free COPD-like lung inflammation BALB/c mouse model assessed as inhibition of neutrophils at 2 umol/kg/day, po for 35 days measured 24 hrs post last dose relative to vehicle-treated control; assay type: functional; in short: as §2
Mus musculus [12] = test: Antiinflammatory activity in specific pathogen-free COPD-like lung inflammation BALB/c mouse model assessed as inhibition of white blood cells at 2 umol/kg/day, po for 35 days measured 24 hrs post last dose relative to vehicle-treated control; assay type: functional, organism-based; in short: as §2
Macrophage [13] = test: Inhibition of intrinsic NO production in C57BL/6 mouse macrophages at 10 uM measured after 24 hrs by Griess method; assay type: functional, cell-based
In short: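 Unstimulated peritoneal macrophages (no LPS) cultured 2 h, then exposed to compound at 10 μM for 24 h. Supernatant nitrite measured by Griess assay at 570 nm against a standard curve; untreated, vehicle and LPS (1 μg/mL) wells as controls. Three independent experiments, mean ± SEM.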

Mus musculus [14] = test: Antiinflammatory activity in Kunming mouse assessed as inhibition of croton oil-induced ear edema at 20 umol/kg, po administered before challenge relative to vehicle-treated control; assay type: functional; in short: as §3
Mus musculus [15] = test: Antiinflammatory activity in specific pathogen-free COPD-like lung inflammation BALB/c mouse model assessed as inhibition of IL-8 level at 2 umol/kg/day, po for 35 days measured 24 hrs post last dose relative to vehicle-treated control; assay type: functional
In short: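 SPF male BALB/c mice (18−20 g) exposed to cigarette smoke 5 min twice daily (days 2–13, 15–35) plus 20 μg LPS in 30 μL saline (days 1, 14). Oral drug 2 μmol/kg daily for 35 days, 1 h before exposure. Killed ~24 h after last dose; lungs lavaged 3× with 0.8 mL ice-cold saline; IL-8 in BAL supernatant by ELISA; n = 8−11, mean ± SEM.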

Macrophage [16] = test: Inhibition of LPS-induced iNOS expression in C57BL/6 mouse macrophages preincubated at 1 uM for 1 hr before LPS challenge measured after 24 hrs by immunoblotting; assay type: functional, cell-based
In short: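 Male C57BL/6 peritoneal macrophages pretreated 1 h with compound at 1 μM, then LPS 1 μg/mL for 24 h. Lysates resolved on 10% SDS-PAGE and transferred to PVDF; blots probed with rabbit anti-iNOS and anti-β-actin (1:1000, overnight 4 °C), visualized by ECL. iNOS/β-actin ratio from densitometry; three independent experiments, mean ± SEM.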

Mus musculus [17] = test: Antiinflammatory activity in Kunming mouse assessed as inhibition of croton oil-induced ear edema at 308 umol/kg, sc administered before challenge relative to vehicle-treated control; assay type: functional; in short: as §3
Mus musculus [18] = test: Antiinflammatory activity in Kunming mouse assessed as inhibition of croton oil-induced ear edema at 77 umol/kg, sc administered before challenge relative to vehicle-treated control; assay type: functional; in short: as §3
Mus musculus [19] = test: Antiinflammatory activity in Kunming mouse assessed as inhibition of croton oil-induced ear edema at 154 umol/kg, sc administered before challenge relative to vehicle-treated control; assay type: functional; in short: as §3

| IC50 (Macrophage [2]) | SMILES | IC50 [1] | Ratio IC50 (Macrophage [3]) | inhibition (Macrophage [13]) | inhibition (Macrophage [16]) | further results |
| --- | --- | --- | --- | --- | --- | --- |
| 690 nM | COC(=O)[C@]12OC[C@]34[C@H]([C@@H](O)[C@@H]1O)[C@@]1(C)CC(=O)C(OC(=O)c5ccccc5C(=O)OCCCCOc5no[n+]([O-])c5S(=O)(=O)c5ccccc5)=C(C)[C@@H]1C[C@H]3OC(=O)[C@H](OC(=O)C=C(C)C)[C@@H]24 | 1300 nM | 1.9 |  |  |  |
| 210 nM | COC(=O)[C@]12OC[C@]34[C@H]([C@@H](O)[C@@H]1O)[C@@]1(C)CC(=O)C(O)=C(C)[C@@H]1C[C@H]3OC(=O)[C@H](OC(=O)CCC(=O)OCCCCOc1no[n+]([O-])c1S(=O)(=O)c1ccccc1)[C@@H]24 | 1200 nM | 5.7 |  |  |  |
| 380 nM | COC(=O)[C@]12OC[C@]34[C@H]([C@@H](O)[C@@H]1O)[C@@]1(C)CC(=O)C(O)=C(C)[C@@H]1C[C@H]3OC(=O)[C@H](OC(=O)CCC(=O)OCc1ccc(OCc3c(-c5ccccc5)no[n+]3[O-])cc1)[C@@H]24 | 820 nM | 2.2 |  |  |  |
| 2200 nM | CC(C)=CC(=O)O[C@H]1C(=O)O[C@@H]2C[C@H]3C(C)=C(O)C(=O)C[C@]3(C)[C@H]3[C@@H](O)[C@H](O)[C@]4(C(=O)OCc5ccc(OCc6c(-c7ccccc7)no[n+]6[O-])cc5)OC[C@]32[C@@H]14 | 3900 nM | 1.8 |  |  |  |
| 50 nM | COC(=O)[C@]12OC[C@]34[C@H]([C@@H](O)[C@@H]1O)[C@@]1(C)CC(=O)C(O)=C(C)[C@@H]1C[C@H]3OC(=O)[C@H](OC(=O)C=C(C)C)[C@@H]24 [BRUSATOL] | 140 nM |  |  |  | inhibition in vivo at 10 µmol/kg (Mus musculus [8]): 27.1%; inhibition in vivo at 2 µmol/kg (Mus musculus [15]): 46%; inhibition in vivo at 5 µmol/kg (Mus musculus [9]): 24.3%; inhibition in vivo at 20 µmol/kg (Mus musculus [14]): 46.8% |
| 1300 nM | CC(C)=CC(=O)O[C@H]1C(=O)O[C@@H]2C[C@H]3C(C)=C(OC(=O)CCC(=O)OCCCCOc4no[n+]([O-])c4S(=O)(=O)c4ccccc4)C(=O)C[C@]3(C)[C@H]3[C@@H](O)[C@H](O)[C@]4(C(=O)O)OC[C@]32[C@@H]14 | > 10000 nM | >7.6 | inactive | Active |  |
| 47 nM | COC(=O)[C@]12OC[C@]34[C@H]([C@@H](O)[C@@H]1O)[C@@]1(C)CC(=O)C(OC(=O)CCC(=O)OCc5ccc(OCc6c(-c7ccccc7)no[n+]6[O-])cc5)=C(C)[C@@H]1C[C@H]3OC(=O)[C@H](OC(=O)C=C(C)C)[C@@H]24 | 150 nM | 3.2 | Active |  |  |
| 1100 nM | CC(C)=CC(=O)O[C@H]1C(=O)O[C@@H]2C[C@H]3C(C)=C(O)C(=O)C[C@]3(C)[C@H]3[C@@H](O)[C@H](O)[C@]4(C(=O)OCCCCOc5no[n+]([O-])c5S(=O)(=O)c5ccccc5)OC[C@]32[C@@H]14 | 3000 nM | 2.7 |  |  |  |
| 11000 nM | CC(C)=CC(=O)O[C@H]1C(=O)O[C@@H]2C[C@H]3C(C)=C(O)C(=O)C[C@]3(C)[C@H]3[C@@H](O)[C@H](OC(=O)CCC(=O)OCCCCOc4no[n+]([O-])c4S(=O)(=O)c4ccccc4)[C@]4(C(=O)O)OC[C@]32[C@@H]14 | > 10000 nM |  | inactive | Active |  |
| 2100 nM | COC(=O)[C@]12OC[C@]34[C@H]([C@@H](O)[C@@H]1O)[C@@]1(C)CC(=O)C(OCc5ccc(OCc6c(-c7ccccc7)no[n+]6[O-])cc5)=C(C)[C@@H]1C[C@H]3OC(=O)[C@H](OC(=O)C=C(C)C)[C@@H]24 | > 10000 nM | >4.7 |  |  |  |

| SMILES | IC50 (Macrophage [2]) | IC50 [1] | Ratio IC50 (Macrophage [3]) | inhibition (Macrophage [13]) | inhibition (Macrophage [16]) | further results |
| --- | --- | --- | --- | --- | --- | --- |
| COC(=O)[C@]12OC[C@]34[C@H]([C@@H](O)[C@@H]1O)[C@@]1(C)CC(=O)C(OC(=O)CCC(=O)OCCCCOc5no[n+]([O-])c5S(=O)(=O)c5ccccc5)=C(C)[C@@H]1C[C@H]3OC(=O)[C@H](OC(=O)C=C(C)C)[C@@H]24 | 89 nM | 790 nM | 8.9 | inactive |  | inhibition (Mus musculus [4]): Active; inhibition (Mus musculus [5]): Active; inhibition (Mus musculus [6]): Active; inhibition (Mus musculus [7]): Active; inhibition in vivo at 10 µmol/kg (Mus musculus [8]): 39.9%; inhibition in vivo at 5 µmol/kg (Mus musculus [9]): 29.4%; LD50 at 336 h [10]: 41.1 µmol/kg; inhibition in vivo at 2 µmol/kg (Mus musculus [11]): 85%; inhibition (Mus musculus [12]): Active; inhibition in vivo at 20 µmol/kg (Mus musculus [14]): 53.9% |
| CC(C)=CC(=O)O[C@H]1C(=O)O[C@@H]2C[C@H]3C(C)=C(OC(=O)CCC(=O)OCCCCOc4no[n+]([O-])c4S(=O)(=O)c4ccccc4)C(=O)C[C@]3(C)[C@H]3[C@@H](O)[C@H](OC(=O)CCC(=O)OCCCCOc4no[n+]([O-])c4S(=O)(=O)c4ccccc4)[C@]4(C(=O)O)OC[C@]32[C@@H]14 | 67 nM | > 10000 nM | >149 | inactive | Active | inhibition (Mus musculus [4]): Active; inhibition (Mus musculus [5]): Active; inhibition in vivo at 308 µmol/kg (Mus musculus [17]): 76.5%; inhibition in vivo at 77 µmol/kg (Mus musculus [18]): 31.4%; inhibition (Mus musculus [6]): Active; inhibition (Mus musculus [7]): Active; inhibition in vivo at 10 µmol/kg (Mus musculus [8]): 6.4%; inhibition in vivo at 2 µmol/kg (Mus musculus [15]): 48%; inhibition in vivo at 5 µmol/kg (Mus musculus [9]): 0.9%; LD50 at 336 h [10]: > 3850 µmol/kg; inhibition in vivo at 154 µmol/kg (Mus musculus [19]): 61%; inhibition (Mus musculus [12]): Active; inhibition in vivo at 20 µmol/kg (Mus musculus [14]): 7.8% |
| CC(C)=CC(=O)O[C@H]1C(=O)O[C@@H]2C[C@H]3C(C)=C(O)C(=O)C[C@]3(C)[C@H]3[C@@H](O)[C@H](O)[C@]4(C(=O)O)OC[C@]32[C@@H]14 | > 10000 nM | > 10000 nM |  | Active | Active |  |
